High-throughput results from PubChem BioAssay.
Sampled rows, rich in hits. Any-hit rate of the full collection: about 2.7%.
PREPL inhibitor: PREPL enzyme inhibitors, primary screen, biochemical, fluorescence polarization; inhibition, % at 5.96 µM; hit rate 0.68% among 320,000; Prolyl endopeptidase-like (Homo sapiens), Q4J6C6; recombinant PREPL, fluorescence polarization activity-based probe; in the data active = inhibition above about 43%
MC4R antag cAMP: MC4R antagonists of cAMP signaling, primary screen, cell-based, TR-FRET, antagonist arm of biased-ligand search. inhibition, % at 6.5 µM. MC4R-expressing cells, MTII-stimulated cAMP, LANCE TR-FRET. AID 540295, 2011. hit rate 0.48% among 360,000;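 active = inhibition above its plate's cutoff, the mean of tested wells on that plate plus 3 SD, cut at about 29% in these data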
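system = U2OS cells with stable human MC4R expression | also added = Melanotan II challenge after compound preincubation | dosing = one concentration, 6.5 µM nominal | incubation = compound 30 min, challenge 1 h, detection 1 h | measured by = TR-FRET with Eu-cAMP and labeled anti-cAMP, 671 nm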
MC4R barr agon: MC4R agonists recruiting beta-arrestin, primary screen, cell-based, luminescence, agonist arm of biased-ligand search; Melanocortin receptor 4 (Homo sapiens), P32245; U2OS MC4R beta-arrestin complementation; percent of melanotan II response, DMSO zero; activation, % at 8.9 µM; hit rate 0.98% among 360,000; AID 540308, 2011;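 active = activation above a per-plate cutoff, the mean activation of sample wells on that plate plus 3 SD, cut at about 8% in these data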
Hep lipid drop: inhibitors of hepatocyte lipid droplet formation, primary screen, imaging, high-throughput imaging, BODIPY stain | inhibition, % at 6.5 µM | AML12 mouse hepatocytes, oleate lipid droplets | hit rate 0.4% among 240,000;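 active = lipid droplet intensity inhibited by at least 50%, with more than 500 cells counted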
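System: AML12 hepatocytes (mouse). Probe or stimulus: oleic acid at 100 µM to induce lipid droplet formation. Times: overnight treatment with compound plus oleate. Detection: Image-based BODIPY and DAPI two-channel analysis. Evaluation: percent inhibition of filter-corrected integrated lipid droplet intensity per well.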
m5-HT2A agonist: mouse Htr2a agonists via beta-arrestin recruitment, primary screen, cell-based, luminescence | CHO-K1 mHTR2A beta-arrestin complementation; percent of 30 µM serotonin response | activation, % at 7.6 µM | hit rate 0.66% among 360,000 | AID 624169, 2012;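 active = activation above a run cutoff, the mean activation of all tested compounds plus 3 SD, cut at about 14% in these data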
NTR1 agonist: agonists of human NTR1, primary screen, imaging, U2OS cells, beta-arrestin-GFP, high content; hit rate 0.17% among 330,000; activation, % at 20 µM; NTR1-U2OS beta-arrestin-GFP spot imaging, agonist mode;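 active = activation at or above 40% of the spot to cytoplasm intensity ratio, with at least 20 cells analyzed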
Target sequence (P30989 whole entry, looked up): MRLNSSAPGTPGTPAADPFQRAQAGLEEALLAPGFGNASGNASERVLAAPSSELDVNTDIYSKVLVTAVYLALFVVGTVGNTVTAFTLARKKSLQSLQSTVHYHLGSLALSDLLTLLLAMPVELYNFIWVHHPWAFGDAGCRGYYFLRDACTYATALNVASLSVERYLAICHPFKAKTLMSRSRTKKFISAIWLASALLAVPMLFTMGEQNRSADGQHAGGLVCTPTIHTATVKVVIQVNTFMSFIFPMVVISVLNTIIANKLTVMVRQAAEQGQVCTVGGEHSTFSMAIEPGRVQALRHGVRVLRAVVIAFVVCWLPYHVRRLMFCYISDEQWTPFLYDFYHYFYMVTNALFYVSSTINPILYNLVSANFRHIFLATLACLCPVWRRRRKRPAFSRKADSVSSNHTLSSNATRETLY
NTR1 ag conf: NTR1 agonists, single-dose retest, confirmation, imaging, U2OS cells, beta-arrestin-GFP, single concentration | AID 504550, 2011 | activation, % at 20 µM | shares compounds with NTR1 agonist | hit rate 38% among 480 | NTR1-U2OS beta-arrestin-GFP translocation imaging;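 active = mean activation at 20 µM of at least 40%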
Of the large screens only hits and unclear results are named; the others gave an inactive call (follow-up assays come after a bar, where shown).

N=c1c(C(=O)NCc2ccc(F)cc2)cc2c(=O)n3ccccc3nc2n1Cc1ccco1	NTR1 agonist 41 | NTR1 ag conf inactive
C=C(C)COc1ccc(-c2nc(N)nc(C(F)(F)F)c2-c2ccc(OC)cc2)c(O)c1	NTR1 agonist 41 | NTR1 ag conf inactive
COc1ccc(/C=C(/NC(=O)c2ccc(OC)cc2)C(=O)NCCc2c[nH]c3ccccc23)cc1	none
CCN1CCN(CCCNC(=O)c2ccc(/C=C3/Sc4ccccc4N(Cc4ccccc4F)C3=O)cc2)CC1	NTR1 agonist 41 | NTR1 ag conf inactive
CCCc1nc2oc3c(Cl)ncnc3c2c2c1CCCC2	none
CCC1=Nc2cc(C(=O)NCCCN3CCN(C)CC3)ccc2Sc2ccccc21	none
COC(=O)c1cc(=O)n(-c2ccc(F)cc2)c(=Nc2ccc(F)cc2)s1	NTR1 agonist 50 | NTR1 ag conf 52
CCN1C(=O)/C(=C/N(C(C)=O)c2ccccc2)N(c2ccccc2)C1=S	NTR1 agonist 42 | NTR1 ag conf 61
CNC(=O)/C(C#N)=C/c1c(N2CCN(c3ccccc3)CC2)nc2c(C)cccn2c1=O	none
Cc1cc(N/N=C/c2ccccc2O)nc(-c2ccccc2O)n1	NTR1 agonist 63 | NTR1 ag conf inactive
O=c1[nH]c(=O)n(Cc2ccco2)c2c1C(C(F)(F)F)(C(F)(F)F)N=C(CCC1CCCCC1)N2	NTR1 agonist 46 (no result: Hep lipid drop) | NTR1 ag conf inactive
CC(=O)c1cccc(Nc2nc(-c3sc(C)nc3C)cs2)c1	NTR1 agonist 54 | NTR1 ag conf inactive
CCc1ccc(S(=O)(=O)/N=C2\C=C(Nc3ccc(O)cc3)C(=O)c3ccccc32)cc1	NTR1 agonist 45 | NTR1 ag conf inactive
CC(C)(C)NC(=O)C(=O)NN=C1CCCCCCCCCCC1	none
Cc1nc2ccc(S(=O)(=O)NCC(=O)N3CCC(C)CC3)cc2s1	none (no result: Hep lipid drop)
O=S(=O)(/N=C(/Nc1cccnc1Cl)c1ccccc1)c1ccccc1	none (no result: Hep lipid drop)
O=[N+]([O-])c1ccc(C2CC(c3ccccc3)=Nc3ccccc3S2)cc1 (configuration not stated)	NTR1 agonist 62 | NTR1 ag conf inactive
CCOC(=O)C1=C(C)Nc2ccccc2N/C1=N\S(=O)(=O)c1ccccc1	none (no result: PREPL inhibitor, Hep lipid drop)
COc1cc(C(=O)Oc2cccc(Nc3ncnc4ccccc34)c2)cc(OC)c1OC	NTR1 agonist 44 (no result: Hep lipid drop) | NTR1 ag conf inactive
O=C(CN1C(=O)NC(CCc2ccccc2)C1=O)Nc1cccc(Br)c1 (configuration not stated)	none (no result: Hep lipid drop)
COc1ccc(S(=O)(=O)Oc2ccc3c(c2)O/C(=C\c2cccnc2)C3=O)cc1	NTR1 agonist 43 | NTR1 ag conf inactive
O=[N+]([O-])c1cc(C(F)(F)F)ccc1NCCc1c[nH]c2ccccc12	none
CC(=O)Nc1ccc(Nc2nc(Cl)nc(Nc3ccc(NC(C)=O)cc3)n2)cc1	none
COc1cccc(C(C[N+](=O)[O-])c2c(C)[nH]n(-c3ccccc3)c2=O)c1 (configuration not stated)	NTR1 agonist 51 | NTR1 ag conf inactive
COc1ccc(N(CC(=O)N2CCN(c3ccccc3)CC2)S(=O)(=O)c2ccccc2)cc1	none (no result: PREPL inhibitor, Hep lipid drop, NTR1 agonist)
Nc1nonc1C(=O)NCCN=Cc1ccccc1O	none (no result: Hep lipid drop)
COc1ccc(C2/C=C\CN(C(=O)C3CCCCC3)CC(=O)N2Cc2ccc(F)cc2)cc1 (configuration not stated)	none
Cn1c2ccccc2c(=O)c2c(=O)n(Cc3ccco3)c(-c3ccc(C(C)(C)C)cc3)nc21	NTR1 agonist 40 (no result: MC4R antag cAMP, MC4R barr agon, m5-HT2A agonist) | NTR1 ag conf inactive
CN1CCN(S(=O)(=O)c2ccc(Br)c3ccccc23)CC1	none
COc1ccc(CCNC(=O)c2cc3c(=O)n4cccc(C)c4nc3n(Cc3ccco3)c2=N)cc1OC	NTR1 agonist 42 | NTR1 ag conf inactive
C/C(=N\NC(=O)c1ccc(N/N=C(\C)c2ccc(O)cc2)cc1)c1ccc(O)cc1	none
O=C1/C(=C/c2cccnc2)Oc2cc(OS(=O)(=O)c3ccccc3)ccc21	NTR1 agonist 42 | NTR1 ag conf inactive
COc1ccc(O)c(-c2cc(-c3cccc(Br)c3)n[nH]2)c1	NTR1 agonist 55 (no result: Hep lipid drop) | NTR1 ag conf inactive
COc1cccc(-c2csc(NC(=O)Nc3ccccc3)n2)c1	NTR1 agonist 72 | NTR1 ag conf inactive
COc1ccc(/C=C(\NC(=O)c2cccs2)C(=O)NN)cc1OC	none (no result: PREPL inhibitor)
N#Cc1ccc(Nc2nc(-c3ccc(O)cc3O)cs2)cc1C(F)(F)F	MC4R barr agon 20, NTR1 agonist 41 (no result: Hep lipid drop) | NTR1 ag conf 70
O=C(CSc1ccc(Cl)cc1)Nc1cccc(-c2nc3ncccc3o2)c1	NTR1 agonist 52 (no result: Hep lipid drop) | NTR1 ag conf inactive
CCCC(=O)Nc1ccc2c(c1)Cc1ccccc1-2	none
CC(Sc1nnc(-c2ccc(Cl)cc2)n1N)C(=O)NCC1CCCO1 (configuration not stated)	none (no result: Hep lipid drop)
COc1ccc(C(=O)n2nc(-c3ccco3)nc2N)cc1	NTR1 agonist 52 | NTR1 ag conf inactive
C/C1=C\CCC2C(/C=C(\C)CC1)OC(=O)C2CN1CCCCC1 (configuration not stated)	none
Cn1c(SCC(=O)N2CCCC2=O)nnc1-c1ccccc1F	none
FC(F)(F)c1nc(-c2cccs2)ncc1-c1nnnn1-c1ccc(Cl)cc1	NTR1 agonist 57 | NTR1 ag conf inactive
Cc1ccc(-n2ncc3c(N4CCN(c5ccccc5)CC4)ncnc32)c(C)c1	NTR1 agonist 62 (no result: Hep lipid drop) | NTR1 ag conf 61
CCCC(C)NC(=O)C1c2ccccc2Oc2ccccc21 (configuration not stated)	none (no result: Hep lipid drop)
Cc1ccnc(Nc2nc(-c3ccc(F)cc3)cs2)c1	NTR1 agonist 49 | NTR1 ag conf inactive
COC(=O)c1cc(=O)n(Cc2cccs2)c(=Nc2ccc(F)cc2)s1	NTR1 agonist 42 | NTR1 ag conf inactive
Cc1ccc(OCC(=O)NNc2c3ccccc3nc3ccccc23)cc1	NTR1 agonist 47 | NTR1 ag conf inactive
COc1cc(OC)cc(C(=O)NCCNc2nc3cc(C)cc(C)c3cc2C#N)c1	none
CC(=O)Nc1nn(CC(C)C)c2nc3ccc(C)cc3cc12	none (no result: PREPL inhibitor, Hep lipid drop, NTR1 agonist)
